According to ChEMBL document CHEMBL4138271, “Crystal Structures and Human Leukemia Cell Apoptosis Inducible Activities of Parthenolide Analogues Isolated from Piptocoma rufescens” (J Nat Prod, 2018):
pIC50: −log10 of the molar value. Active and inactive are the calls of the source. The rule behind the calls is not given here.

Legend:
EOL1 [1] = experiment: Induction of apoptosis in human EOL-1 cells assessed as necrotic cells at 4 uM after 24 hrs by Annexin-V FITC/7-AAD staining based flow cytometric method (reference value: 0.032%); format: functional
MOLM-13 [2] = experiment: Induction of apoptosis in human MOLM13 cells assessed as late apoptotic cells at 1.6 uM after 24 hrs by Annexin-V FITC/7-AAD staining based flow cytometric method (reference value: 1.43%); format: functional
MOLM-13 [3] = experiment: Synergistic antileukemic activity against human MOLM13 cells assessed as concentration required for <= 75% cell survival after 72 hrs in presence of midostaurin by CellTiter 96 AQueous One solution cell proliferation assay; format: functional
MOLM-13 [4] = experiment: Induction of apoptosis in human MOLM13 cells assessed as necrotic cells at 1.6 uM after 24 hrs by Annexin-V FITC/7-AAD staining based flow cytometric method (reference value: 0%); format: functional
EOL1 [5] = experiment: Induction of apoptosis in human EOL-1 cells assessed as late apoptotic cells at 1.6 uM after 24 hrs by Annexin-V FITC/7-AAD staining based flow cytometric method (reference value: 0.535%); format: functional
MOLM-13 [6] = experiment: Induction of apoptosis in human MOLM13 cells assessed as live cells at 0.81 uM after 24 hrs by Annexin-V FITC/7-AAD staining based flow cytometric method (reference value: 86.8%); format: functional
MOLM-13 [7] = experiment: Cytotoxicity against human MOLM13 cells after 72 hrs by MTS assay; format: functional, cell-based; details: MOLM-13, 72 h
MOLM-13 [8] = experiment: Induction of apoptosis in human MOLM13 cells assessed as necrotic cells at 4 uM after 24 hrs by Annexin-V FITC/7-AAD staining based flow cytometric method (reference value: 0%); format: functional
MOLM-13 [9] = experiment: Induction of apoptosis in human MOLM13 cells assessed as caspase-3 activation at 10 uM after 72 hrs by immunoblotting analysis; format: functional, cell-based
How it was run: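 MOLM-13 cells treated 72 h with test compounds at 10 μM or PKC412 at 10 nM. Cells washed in ice-cold PBS, lysed at 10^8 cells/mL in NP-40 hypertonic buffer (pH 7.5) with protease/phosphatase inhibitors, then run on SDS-PAGE and PVDF. Blots probed 12 h with rabbit monoclonal cleaved caspase-3 (Asp175), β-actin as loading control. Representative of three independent experiments.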

MOLM-13 [10] = experiment: Induction of apoptosis in human MOLM13 cells assessed as necrotic cells at 0.81 uM after 24 hrs by Annexin-V FITC/7-AAD staining based flow cytometric method (reference value: 0%); format: functional
MOLM-13 [11] = experiment: Induction of apoptosis in human MOLM13 cells assessed as early apoptotic cells at 1.6 uM after 24 hrs by Annexin-V FITC/7-AAD staining based flow cytometric method (reference value: 11.8%); format: functional
MOLM-13 [12] = experiment: Induction of apoptosis in human MOLM13 cells assessed as early apoptotic cells at 0.81 uM after 24 hrs by Annexin-V FITC/7-AAD staining based flow cytometric method (reference value: 11.8%); format: functional
EOL1 [13] = experiment: Induction of apoptosis in human EOL-1 cells assessed as necrotic cells at 0.81 uM after 24 hrs by Annexin-V FITC/7-AAD staining based flow cytometric method (reference value: 0.032%); format: functional
MOLM-13 [14] = experiment: Induction of apoptosis in human MOLM13 cells assessed as late apoptotic cells at 0.81 uM after 24 hrs by Annexin-V FITC/7-AAD staining based flow cytometric method (reference value: 1.43%); format: functional
MOLM-13 [15] = experiment: Induction of apoptosis in human MOLM13 cells assessed as live cells at 1.6 uM after 24 hrs by Annexin-V FITC/7-AAD staining based flow cytometric method (reference value: 86.8%); format: functional
EOL1 [16] = experiment: Induction of apoptosis in human EOL-1 cells assessed as late apoptotic cells at 4 uM after 24 hrs by Annexin-V FITC/7-AAD staining based flow cytometric method (reference value: 0.535%); format: functional
MOLM-13 [17] = experiment: Induction of apoptosis in human MOLM13 cells assessed as live cells at 4 uM after 24 hrs by Annexin-V FITC/7-AAD staining based flow cytometric method (reference value: 86.8%); format: functional
EOL1 [18] = experiment: Induction of apoptosis in human EOL-1 cells assessed as live cells at 4 uM after 24 hrs by Annexin-V FITC/7-AAD staining based flow cytometric method (reference value: 97.5%); format: functional
EOL1 [19] = experiment: Induction of apoptosis in human EOL-1 cells assessed as late apoptotic cells at 0.81 uM after 24 hrs by Annexin-V FITC/7-AAD staining based flow cytometric method (reference value: 0.535%); format: functional
EOL1 [20] = experiment: Induction of apoptosis in human EOL-1 cells assessed as live cells at 0.81 uM after 24 hrs by Annexin-V FITC/7-AAD staining based flow cytometric method (reference value: 97.5%); format: functional
EOL1 [21] = experiment: Induction of apoptosis in human EOL-1 cells assessed as early apoptotic cells at 0.81 uM after 24 hrs by Annexin-V FITC/7-AAD staining based flow cytometric method (reference value: 1.94%); format: functional
MOLM-13 [22] = experiment: Induction of apoptosis in human MOLM13 cells assessed as early apoptotic cells at 4 uM after 24 hrs by Annexin-V FITC/7-AAD staining based flow cytometric method (reference value: 11.8%); format: functional
EOL1 [23] = experiment: Synergistic antileukemic activity against human EOL-1 cells assessed as concentration required for <= 75% cell survival after 72 hrs in presence of midostaurin by CellTiter 96 AQueous One solution cell proliferation assay; format: functional
EOL1 [24] = experiment: Induction of apoptosis in human EOL-1 cells assessed as necrotic cells at 1.6 uM after 24 hrs by Annexin-V FITC/7-AAD staining based flow cytometric method (reference value: 0.032%); format: functional
EOL1 [25] = experiment: Induction of apoptosis in human EOL-1 cells assessed as live cells at 1.6 uM after 24 hrs by Annexin-V FITC/7-AAD staining based flow cytometric method (reference value: 97.5%); format: functional
EOL1 [26] = experiment: Cytotoxicity against human EOL-1 cells after 72 hrs by MTS assay; format: functional, cell-based; details: EOL1, 72 h
EOL1 [27] = experiment: Induction of apoptosis in human EOL-1 cells assessed as early apoptotic cells at 4 uM after 24 hrs by Annexin-V FITC/7-AAD staining based flow cytometric method (reference value: 1.94%); format: functional
EOL1 [28] = experiment: Induction of apoptosis in human EOL-1 cells assessed as early apoptotic cells at 1.6 uM after 24 hrs by Annexin-V FITC/7-AAD staining based flow cytometric method (reference value: 1.94%); format: functional
MOLM-13 [29] = experiment: Induction of apoptosis in human MOLM13 cells assessed as late apoptotic cells at 4 uM after 24 hrs by Annexin-V FITC/7-AAD staining based flow cytometric method (reference value: 1.43%); format: functional
EOL1 [30] = experiment: Induction of apoptosis in human EOL-1 cells assessed as caspase-3 activation at 10 uM after 72 hrs by immunoblotting analysis; format: functional, cell-based
How it was run: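 EOL-1 cells (RPMI 1640, 10% FBS, 37 °C, 5% CO2) exposed 72 h; compounds at 10 μM, PKC412 at 10 nM. Harvested, PBS-washed, lysed in hypertonic NP-40 buffer with protease/phosphatase inhibitors; SDS-PAGE, PVDF transfer, rabbit monoclonal cleaved caspase-3 (Asp175) antibody 12 h, secondary 1 h, chemiluminescent detection; β-actin loading control. Representative blots of three independent experiments.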

Compound: C=C1C(=O)O[C@@H]2C3O[C@]3(C)CC/C=C(\C)CC[C@@H]12 (stereo not given in full)
- Activity (EOL1 [1]): 0.118%
- Activity (MOLM-13 [2]): 1.23%
- Activity (MOLM-13 [3]): 3.2 µM
- Activity (MOLM-13 [4]): 0.044%
- Activity (EOL1 [5]): 0.361%
- Activity (MOLM-13 [6]): 90.6%
- pIC50 (MOLM-13 [7]): 5.00
- Activity (MOLM-13 [8]): 0.181%
- Activity (MOLM-13 [9]): Active
- Activity (MOLM-13 [10]): 0.033%
- Activity (MOLM-13 [11]): 4.46%
- Activity (MOLM-13 [12]): 8.23%
- Activity (EOL1 [13]): 0.011%
- Activity (MOLM-13 [14]): 1.14%
- Activity (MOLM-13 [15]): 94.3%
- Activity (EOL1 [16]): 0.697%
- Activity (MOLM-13 [17]): 92.4%
- Activity (EOL1 [18]): 97%
- Activity (EOL1 [19]): 0.329%
- Activity (EOL1 [20]): 98.1%
- Activity (EOL1 [21]): 1.56%
- Activity (MOLM-13 [22]): 6.43%
- Activity (EOL1 [23]): 3.2 µM
- Activity (EOL1 [24]): 0.043%
- Activity (EOL1 [25]): 97.2%
- pIC50 (EOL1 [26]): 5.12
- Activity (EOL1 [27]): 2.13%
- Activity (EOL1 [28]): 2.43%
- Activity (MOLM-13 [29]): 1.02%
- Activity (EOL1 [30]): Active
